Converted amounts (≈) assume the structure as drawn.
Tests used:
Format in all cases: functional
[1] = tested on: Bacillus subtilis; assay: Antimicrobial activity against Bacillus subtilis at 70 ug by agar diffusion test; conditions: read-out: IZ
Outline: (§1)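 Agar diffusion test: 70 µg of sample applied per 9 mm diameter platelet. Read-out is the diameter of the growth-inhibition zone in mm.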

[2] = tested on: Staphylococcus aureus; assay: Antimicrobial activity against […] at 70 ug by agar diffusion test; conditions: read-out: IZ; outline: as §1
[3] = tested on: Streptomyces viridochromogenes; assay: Antimicrobial activity against Streptomyces viridochromogenes at 70 ug by agar diffusion test; conditions: read-out: IZ; outline: as §1
[4] = tested on: Escherichia coli; assay: Antimicrobial activity against Escherichia coli at 70 ug by agar diffusion test; conditions: read-out: IZ; outline: as §1
[5] = tested on: Candida albicans; assay: Antimicrobial activity against Candida albicans at 70 ug by agar diffusion test; conditions: read-out: IZ; outline: as §1
[6] = tested on: Rhizomucor miehei; assay: Antimicrobial activity against Mucor miehei at 70 ug by agar diffusion test; conditions: read-out: IZ; outline: as §1
[7] = tested on: Chlorella vulgaris; assay: Antimicrobial activity against Chlorella vulgaris at 70 ug by agar diffusion test; conditions: read-out: IZ; outline: as §1
[8] = tested on: Chlorella sorokiniana; assay: Antimicrobial activity against Chlorella sorokiniana at 70 ug by agar diffusion test; conditions: read-out: IZ; outline: as §1
[9] = tested on: Desmodesmus subspicatus; assay: Antimicrobial activity against Scenedesmus subspicatus at 70 ug by agar diffusion test; conditions: read-out: IZ; outline: as §1
[10] = tested on: Artemia salina; assay: Antimicrobial activity against Artemia salina at 70 ug by agar diffusion test; conditions: read-out: IZ; outline: as §1
[11] = Cytotoxicity against human HM02 cells
Outline: (§2)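 In vitro growth inhibition of human cancer cell lines was measured following the NCI guidelines. Cell lines: HM02 (gastric adenocarcinoma), HepG2 (hepatocellular carcinoma) and MCF 7 (breast adenocarcinoma).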

[12] = tested on: HepG2; assay: Cytotoxicity against human HepG2 cells; outline: as §2
[13] = tested on: MCF7; assay: Cytotoxicity against human MCF7 cells; outline: as §2
[14] = tested on: HepG2; assay: Cell cycle arrest in human HepG2 cells by accumulation at subG1 phase at 5 ug/mL after 24 hrs by PI staining
Outline: (§3)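 HepG2 cells were exposed for 24 h, trypsinized, and washed in RPMI 1640 with 1% fetal bovine serum. They were stained 15 min at room temperature in the dark in 150 µg/mL propidium iodide, 1% Triton X-100, 1% BSA and 4 mM sodium citrate, pH 7.4. RNase A was then added for 30 min at room temperature. Output is % cells per phase, mean ± SE of three independent experiments, t-test versus control.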

[15] = tested on: HepG2; assay: Cell cycle arrest in human HepG2 cells by accumulation at G1 phase at 5 ug/mL after 24 hrs by PI staining; outline: as §3
[16] = tested on: HepG2; assay: Cell cycle arrest in human HepG2 cells by accumulation at S phase at 5 ug/mL after 24 hrs by PI staining; outline: as §3
[17] = tested on: HepG2; assay: Cell cycle arrest in human HepG2 cells by accumulation at G2/M phase at 5 ug/mL after 24 hrs by PI staining; outline: as §3

Row | SMILES | zone of inhibition at 70 µg/disc [1] | zone of inhibition at 70 µg/disc [2] | zone of inhibition at 70 µg/disc [3] | zone of inhibition at 70 µg/disc [4] | zone of inhibition at 70 µg/disc [5] | zone of inhibition at 70 µg/disc [6] | zone of inhibition at 70 µg/disc [7] | zone of inhibition at 70 µg/disc [8] | zone of inhibition at 70 µg/disc [9] | zone of inhibition at 70 µg/disc [10] | GI50 [11] | TGI [11] | GI50 [12] | TGI [12] | GI50 [13] | TGI [13] | Activity [14] | Activity [15] | Activity [16] | Activity [17]
1 | CC(C)CCC[C@H]1CCCCC(=O)O1 | 0 mm | 0 mm | 13 mm | 0 mm | 0 mm | 11 mm | 11 mm | 12 mm | 11 mm | 0 mm | 2.7 µg/mL (≈ 13.6 µM) | 6.1 µg/mL (≈ 30.8 µM) | 2.2 µg/mL (≈ 11.1 µM) | 6.8 µg/mL (≈ 34.3 µM) | 0.11 µg/mL (≈ 0.555 µM) | 4 µg/mL (≈ 20.2 µM) |  |  |  | 
2 | CC[C@H](C)CCC[C@H]1CCCCC(=O)O1 | 0 mm | 11 mm | 15 mm | 0 mm | 11 mm | 15 mm | 15 mm | 22 mm | 20 mm | 0 mm | 1.9 µg/mL (≈ 8.95 µM) | 5.6 µg/mL (≈ 26.4 µM) | 1.4 µg/mL (≈ 6.59 µM) | 5.7 µg/mL (≈ 26.8 µM) | 0.12 µg/mL (≈ 0.565 µM) | 2.6 µg/mL (≈ 12.2 µM) | 5.7% | 73.7% | 11% | 9.8%

From ChEMBL document CHEMBL1146500, “Novel caprolactones from a marine streptomycete” (2004)
